# Measured values taken from ChEMBL document CHEMBL1153382 (J Med Chem, 2009).
# Activity calls are given as the source filed them. No cut-off for these calls is given here.
# How the values were obtained:
# [1] = target: T1, 5-hydroxytryptamine receptor 2A (Homo sapiens, UniProt P28223); assay: Agonist activity at human 5HT2A receptor expressed in HEK293 cells at 10 uM assessed as calcium flux by FLIPR assay relative to serotonin; type: functional, cell-based
# [2] = target: T1, 5-hydroxytryptamine receptor 2A; assay: Agonist activity at human 5HT2A receptor expressed in HEK293 cells assessed as calcium flux by FLIPR assay; type: functional, cell-based
# [3] = target: T2, 5-hydroxytryptamine receptor 2B (Homo sapiens, UniProt P41595); assay: Agonist activity at human 5HT2B receptor expressed in HEK293 cells assessed as calcium flux by FLIPR assay; type: functional, cell-based
# T2 sequence (P41595 whole entry): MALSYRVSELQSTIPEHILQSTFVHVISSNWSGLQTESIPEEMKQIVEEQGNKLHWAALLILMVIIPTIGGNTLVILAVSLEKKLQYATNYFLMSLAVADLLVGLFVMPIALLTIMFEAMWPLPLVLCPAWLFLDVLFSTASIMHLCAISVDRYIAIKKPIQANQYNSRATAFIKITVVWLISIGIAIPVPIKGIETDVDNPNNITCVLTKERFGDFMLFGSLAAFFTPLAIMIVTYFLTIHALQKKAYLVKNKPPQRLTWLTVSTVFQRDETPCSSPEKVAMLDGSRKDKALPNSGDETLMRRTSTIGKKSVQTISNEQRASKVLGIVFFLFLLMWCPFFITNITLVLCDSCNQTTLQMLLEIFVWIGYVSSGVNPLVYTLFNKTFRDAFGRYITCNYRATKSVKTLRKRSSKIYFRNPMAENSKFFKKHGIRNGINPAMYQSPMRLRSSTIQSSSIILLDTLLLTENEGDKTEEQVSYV
# [4] = target: T2, 5-hydroxytryptamine receptor 2B; assay: Agonist activity at human 5HT2B receptor expressed in HEK293 cells at 10 uM assessed as calcium flux by FLIPR assay relative to serotonin; type: functional, cell-based
# [5] = target: T3, 5-hydroxytryptamine receptor 2C (Homo sapiens) (UniProt P28335); assay: (§1) Agonist activity at human 5HT2C receptor expressed in HEK293 cells assessed as calcium flux by FLIPR assay; type: functional, cell-based
# T3 sequence (whole entry): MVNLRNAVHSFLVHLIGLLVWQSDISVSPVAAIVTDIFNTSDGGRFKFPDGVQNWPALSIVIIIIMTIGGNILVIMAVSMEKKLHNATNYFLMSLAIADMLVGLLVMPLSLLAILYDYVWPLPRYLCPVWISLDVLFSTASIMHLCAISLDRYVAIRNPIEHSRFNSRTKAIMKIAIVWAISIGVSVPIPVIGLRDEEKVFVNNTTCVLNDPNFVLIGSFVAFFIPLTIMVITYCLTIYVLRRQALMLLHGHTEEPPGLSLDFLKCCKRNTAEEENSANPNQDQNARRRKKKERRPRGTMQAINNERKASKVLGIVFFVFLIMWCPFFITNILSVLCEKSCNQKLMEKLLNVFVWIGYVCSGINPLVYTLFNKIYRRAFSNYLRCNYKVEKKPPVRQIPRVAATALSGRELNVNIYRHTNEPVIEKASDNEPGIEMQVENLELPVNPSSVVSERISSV
# [6] = target: T3, 5-hydroxytryptamine receptor 2C (Homo sapiens); assay: Agonist activity at human 5HT2C receptor expressed in HEK293 cells at 10 uM assessed as calcium flux by FLIPR assay relative to serotonin; type: functional, cell-based
# [7] = target: Serotonin 2 receptors; 5-HT2a & 5-HT2c (Homo sapiens) (UniProt P28223+P28335); assay: Selectivity ratio of EC50 for human 5HT2A receptor to EC50 for human 5HT2C receptor
# Sequence of Serotonin 2 receptors; 5-HT2a & 5-HT2c (Homo sapiens) (P28223 whole entry, looked up, one chain of several): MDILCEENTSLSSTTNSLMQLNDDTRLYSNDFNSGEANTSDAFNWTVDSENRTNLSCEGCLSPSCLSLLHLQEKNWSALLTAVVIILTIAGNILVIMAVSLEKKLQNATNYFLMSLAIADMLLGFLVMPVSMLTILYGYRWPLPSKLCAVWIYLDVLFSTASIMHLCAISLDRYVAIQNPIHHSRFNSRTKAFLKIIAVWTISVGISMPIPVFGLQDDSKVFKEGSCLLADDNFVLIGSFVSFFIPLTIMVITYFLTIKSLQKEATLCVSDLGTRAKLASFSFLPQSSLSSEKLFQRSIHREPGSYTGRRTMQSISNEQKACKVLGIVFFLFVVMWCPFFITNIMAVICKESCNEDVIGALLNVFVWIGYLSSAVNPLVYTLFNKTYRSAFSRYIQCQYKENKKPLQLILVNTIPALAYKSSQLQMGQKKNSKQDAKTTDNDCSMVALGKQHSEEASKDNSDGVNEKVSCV
# Homo sapiens = species on record: Homo sapiens; assay: Selectivity ratio of EC50 for human 5HT2B receptor to EC50 for human 5HT2C receptor
# [8] = Selectivity ratio of Ki for human 5HT2A receptor to Ki for 5HT2C receptor
# [9] = Selectivity ratio of Ki for human 5HT2B receptor to Ki for 5HT2C receptor
# Mus musculus [10] = assay: Antidepressant activity in C57BL/6J mouse assessed as decrease in immobility time at 10 mg/kg, ip administered 30 mins prior to testing measured every 1 min for 6 mins by forced swim test relative to control; type: functional; parameters: scale not given: the % may be the effect or the level left
# Summary of the method: (§2)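 Male C57BL/6J mice, 9 weeks old, housed 4 per cage on a 12 h light-dark cycle. Compound given ip in 10% DMSO in saline 30 min before testing. Each mouse was placed alone in a glass cylinder holding 12 cm of water at 23 ± 1 °C. Immobility (floating posture) was scored every 1 min over a 6 min trial and compared with vehicle.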
# Mus musculus [11] = assay: Antidepressant activity in C57BL/6J mouse assessed as decrease in immobility time at 30 mg/kg, ip administered 30 mins prior to testing measured every 1 min for 6 mins by forced swim test relative to control; type: functional; parameters: scale not given: the % may be the effect or the level left; settings: route intraperitoneal; summary of the method: as §2
# Mus musculus [12] = assay: Antidepressant activity in C57BL/6J mouse assessed as decrease in immobility time at 60 mg/kg, ip administered 30 mins prior to testing measured every 1 min for 6 mins by forced swim test relative to control; type: functional; parameters: scale not given: the % may be the effect or the level left; settings: route intraperitoneal; summary of the method: as §2
# [13] = target: T4, 5-hydroxytryptamine receptor 2C (Homo sapiens, UniProt P28335); assay: as §1; type: functional, cell-based
# T4 sequence (P28335 whole entry): T3 sequence (whole entry)
# [14] = target: T1, 5-hydroxytryptamine receptor 2A; assay: Displacement of [3H]ketanserin from human 5HT2A receptor
# [15] = target: T2, 5-hydroxytryptamine receptor 2B; assay: Displacement of [3H]LSD from human 5HT2B receptor
# [16] = target: T4, 5-hydroxytryptamine receptor 2C; assay: Displacement of [3H]mesulergine from 5HT2C receptor
# [17] = target: Sodium-dependent serotonin transporter (Homo sapiens, UniProt P31645); assay: Displacement of [3H]citalopram from SERT
# Sequence of Sodium-dependent serotonin transporter (P31645 whole entry): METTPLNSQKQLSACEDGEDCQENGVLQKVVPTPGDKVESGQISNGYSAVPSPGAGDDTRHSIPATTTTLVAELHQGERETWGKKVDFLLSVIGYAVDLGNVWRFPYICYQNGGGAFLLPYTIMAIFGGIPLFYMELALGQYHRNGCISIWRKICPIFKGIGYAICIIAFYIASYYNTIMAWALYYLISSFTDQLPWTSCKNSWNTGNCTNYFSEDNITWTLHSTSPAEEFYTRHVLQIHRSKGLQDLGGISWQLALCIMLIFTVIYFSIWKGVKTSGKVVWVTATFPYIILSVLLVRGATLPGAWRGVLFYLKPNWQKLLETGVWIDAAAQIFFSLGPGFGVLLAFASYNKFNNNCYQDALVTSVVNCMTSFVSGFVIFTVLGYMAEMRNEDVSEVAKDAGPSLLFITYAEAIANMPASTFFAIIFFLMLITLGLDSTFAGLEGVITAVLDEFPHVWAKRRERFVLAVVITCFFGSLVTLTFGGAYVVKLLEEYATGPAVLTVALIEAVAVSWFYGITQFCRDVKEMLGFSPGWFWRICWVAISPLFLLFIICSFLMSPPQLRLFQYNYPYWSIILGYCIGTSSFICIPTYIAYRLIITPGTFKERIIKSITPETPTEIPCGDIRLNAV
# [18] = target: Sodium-dependent noradrenaline transporter (Homo sapiens, UniProt P23975); assay: Displacement of [3H]nisoxetine from NET
# Sequence of Sodium-dependent noradrenaline transporter (P23975 whole entry): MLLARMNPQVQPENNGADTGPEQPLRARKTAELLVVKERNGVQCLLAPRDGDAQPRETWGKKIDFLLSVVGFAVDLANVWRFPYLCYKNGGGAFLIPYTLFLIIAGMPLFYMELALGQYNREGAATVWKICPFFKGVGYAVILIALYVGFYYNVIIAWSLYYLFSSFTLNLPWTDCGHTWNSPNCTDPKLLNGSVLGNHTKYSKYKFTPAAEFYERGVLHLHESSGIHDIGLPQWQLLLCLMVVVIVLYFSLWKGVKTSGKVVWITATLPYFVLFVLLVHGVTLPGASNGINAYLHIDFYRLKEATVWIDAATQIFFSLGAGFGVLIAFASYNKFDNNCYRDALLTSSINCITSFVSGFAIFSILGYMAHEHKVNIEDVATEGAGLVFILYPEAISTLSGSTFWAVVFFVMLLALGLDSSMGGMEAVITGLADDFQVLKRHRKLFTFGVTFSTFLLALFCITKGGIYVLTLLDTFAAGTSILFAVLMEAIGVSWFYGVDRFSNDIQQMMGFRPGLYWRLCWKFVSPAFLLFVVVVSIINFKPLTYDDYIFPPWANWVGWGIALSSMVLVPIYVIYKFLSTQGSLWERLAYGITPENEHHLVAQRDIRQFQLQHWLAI
# [19] = target: Sodium-dependent dopamine transporter (Homo sapiens, UniProt Q01959); assay: Displacement of [3H]WIN-35428 from DAT
# Sequence of Sodium-dependent dopamine transporter (Q01959 whole entry): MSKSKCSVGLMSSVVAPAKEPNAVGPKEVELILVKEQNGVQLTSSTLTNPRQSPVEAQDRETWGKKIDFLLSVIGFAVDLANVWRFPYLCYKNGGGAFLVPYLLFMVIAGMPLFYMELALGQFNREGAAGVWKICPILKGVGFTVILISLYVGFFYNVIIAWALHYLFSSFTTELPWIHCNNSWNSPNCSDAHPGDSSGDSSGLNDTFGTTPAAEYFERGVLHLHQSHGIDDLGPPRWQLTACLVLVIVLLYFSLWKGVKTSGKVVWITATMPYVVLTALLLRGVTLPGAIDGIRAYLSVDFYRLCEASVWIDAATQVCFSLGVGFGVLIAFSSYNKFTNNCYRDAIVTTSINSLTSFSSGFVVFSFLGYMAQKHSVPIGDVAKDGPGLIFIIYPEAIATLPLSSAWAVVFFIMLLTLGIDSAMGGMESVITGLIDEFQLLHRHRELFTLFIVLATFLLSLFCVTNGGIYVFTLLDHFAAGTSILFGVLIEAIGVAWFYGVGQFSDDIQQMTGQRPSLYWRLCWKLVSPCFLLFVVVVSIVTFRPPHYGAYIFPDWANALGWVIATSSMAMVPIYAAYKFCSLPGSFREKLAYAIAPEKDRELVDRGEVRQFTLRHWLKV
# T1 sequence (P28223 whole entry): as the sequence (P28223 whole entry, looked up, one chain of several) above
structure (smiles),measurement,setting,value
CN[C@H]1C[C@@H]1c1ccccc1 (racemic),Emax,[1],< 12%
same,Activity,[2],inactive
same,Activity,[3],inactive
same,Emax,[4],6%
same,Activity,[5],inactive
same,Emax,[6],< 12%
Cc1cccc([C@H]2C[C@@H]2CN)c1.Cl (relative stereo),Emax,[1],86%
same,Emax,[4],93%
same,Emax,[6],95%
same,Ratio EC50,[7],123
same,Ratio EC50,Homo sapiens,14
same,Ratio Ki,[8],6.9
same,Ratio Ki,[9],0.32
same,Activity,Mus musculus [10]; route intraperitoneal,28%
same,Activity,Mus musculus [11],38%
same,Activity,Mus musculus [12],38%
NC[C@H]1C[C@@H]1c1ccc(O)cc1 (relative stereo),Emax,[1],< 12%
same,Activity,[2],inactive
same,Activity,[3],inactive
same,Emax,[4],< 12%
same,Activity,[5],inactive
same,Emax,[6],< 12%
c1ccc(CN[C@H]2C[C@@H]2c2ccccc2)cc1 (racemic),Emax,[1],< 12%
same,Activity,[2],inactive
same,Activity,[3],inactive
same,Emax,[4],-1%
same,Activity,[5],inactive
same,Emax,[6],< 12%
NC[C@H]1C[C@@H]1c1ccccc1,Emax,[1],79%
same,EC50,[2],1400 nM
same,EC50,[3],37 nM
same,Emax,[4],111%
same,EC50,[13],5.2 nM
same,Emax,[6],108%
same,Ratio EC50,[7],268
same,Ratio EC50,Homo sapiens,7.2
NC[C@H]1C[C@@H]1c1ccc(F)cc1 (relative stereo),Emax,[1],67%
same,Emax,[4],89%
same,Emax,[6],93%
same,Ratio EC50,[7],47
same,Ratio EC50,Homo sapiens,1.9
same,Ratio Ki,[8],11.5
same,Ratio Ki,[9],0.37
CN(C)[C@H]1C[C@@H]1c1ccccc1 (racemic),Emax,[1],< 12%
same,Activity,[2],inactive
same,Activity,[3],inactive
same,Emax,[4],-2%
same,Activity,[5],inactive
same,Emax,[6],< 12%
NC[C@H]1C[C@@H]1c1ccccc1Br,Emax,[1],76%
same,EC50,[2],67 nM
same,EC50,[3],13 nM
same,Emax,[4],102%
same,EC50,[13],0.78 nM
same,Emax,[6],116%
same,Ratio EC50,[7],86
same,Ratio EC50,Homo sapiens,17
same,Ki,[14],246 nM
same,Ki,[15],16 nM
same,Ki,[16],66 nM
same,Ki,[17],3820 nM
same,Ki,[18],3400 nM
same,Ki,[19],2110 nM
same,Ratio Ki,[8],3.7
same,Ratio Ki,[9],0.24
CN[C@H]1CC[C@@H](c2ccc(Cl)c(Cl)c2)c2ccccc21,Activity,Mus musculus [10],Active
NC[C@H]1C[C@@H]1c1cccc(C#CCCCCO)c1 (relative stereo),Emax,[1],< 12%
same,Activity,[2],inactive
same,EC50,[3],1740 nM
same,Emax,[4],17%
same,EC50,[13],332 nM
same,Emax,[6],79%
same,Ratio EC50,[7],> 30
same,Ratio EC50,Homo sapiens,> 1
NC[C@H]1C[C@@H]1c1ccc(F)cc1Cl (relative stereo),Emax,[1],91%
same,Emax,[4],97%
same,Emax,[6],100%
same,Ratio EC50,[7],30
same,Ratio EC50,Homo sapiens,7.3
same,Ratio Ki,[8],1.2
same,Ratio Ki,[9],0.08
NC[C@@H]1C[C@H]1c1ccccc1Br (relative stereo) [listing 1 of 2 here],Emax,[1],71%
same,Emax,[4],86%
same,Emax,[6],76%
same,Ratio EC50,[7],73
same,Ratio EC50,Homo sapiens,3.7
same,Ratio Ki,[8],5.3
same,Ratio Ki,[9],0.18
NC[C@H]1C[C@@H]1c1ccccc1C#CCCCCO (relative stereo),Emax,[1],< 12%
same,Activity,[2],inactive
same,EC50,[3],204 nM
same,Emax,[4],84%
same,EC50,[13],232 nM
same,Emax,[6],88%
same,Ratio EC50,[7],> 43
same,Ratio EC50,Homo sapiens,0.88
C[C@H]1CNCCc2ccc(Cl)cc21 [LORCASERIN],Emax,[1],26%
same,Emax,[6],124%
same,Ki,[18],> 10000 nM
same,Ki,[19],> 10000 nM
NC[C@@H]1C[C@H]1c1ccccc1Br (relative stereo) [listing 2 of 2 here],EC50,[2],94 nM
same,EC50,[3],4.8 nM
same,EC50,[13],1.3 nM
same,Ki,[14],655 nM
same,Ki,[15],22 nM
same,Ki,[16],124 nM
same,Ki,[17],2720 nM
same,Ki,[18],2730 nM
same,Ki,[19],> 10000 nM
